Measurements from ChEMBL document CHEMBL1955865, “Synthesis of novel spirooxindole derivatives by one pot multicomponent reaction and their antimicrobial activity” (2012).
Converted amounts (≈) assume the structure as drawn. The source made the active and inactive calls. The calls are words filed in the database; no cut-off is given here.

Tests used:
Klebsiella aerogenes [1] = test: Antibacterial activity against Enterobacter aerogenes MTCC 111 at 1000 ug/disc after 24 hrs by disc diffusion assay; format: functional; conditions: MTCC 111, 24 h, read-out: IZ
How it was run: (§1)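 Disc diffusion on Mueller Hinton agar. Cultures (about 10^4 CFU/ml) were swabbed on and dried 10 min. Discs loaded at 1000 µg/disc were left 30 min at room temperature for diffusion, with a solvent negative control. Plates were incubated 24 h at 37 °C. Inhibition zones were measured in mm, and the experiment was done twice.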

Botrytis cinerea [2] = test: Antifungal activity against Botrytis cinerea after 48 to 72 hrs by twofold serial dilution method; format: functional
How it was run: (§2)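 Broth two-fold serial dilution, 1000 to 15.62 µg/ml, with compound dissolved in 2% DMSO, in 96-well plates. Filamentous fungal spores came from 10-day SDA slants at 28 °C, and yeast from SDB grown 48 h at 28 °C. Incubation was 48-72 h at 28 °C. MIC was the lowest concentration with no visible fungal growth.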

Staphylococcus aureus [3] = test: Antibacterial activity against methicillin-resistant Staphylococcus aureus at 1000 ug/disc after 24 hrs by disc diffusion assay; format: functional; conditions: read-out: IZ
How it was run: (§3)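 Disc diffusion on Mueller Hinton agar. Bacteria were grown 24 h at 37 °C in MHB and diluted to about 10^4 CFU/ml, swabbed onto plates and dried 10 min. Discs were loaded at 1000 μg/disc and held 30 min at room temperature for diffusion. Solvent served as negative control. After 24 h at 37 °C, inhibition zones were read in mm; run twice.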

Staphylococcus aureus [4] = test: Antibacterial activity against methicillin-resistant Staphylococcus aureus after 24 hrs by twofold serial dilution method; format: functional
How it was run: (§4)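 Broth microdilution in MHB following the standard bacterial reference method. Compound was dissolved in DMSO (2%) and serially diluted two-fold from 1000 to 15.62 µg/ml in 96-well plates, with an inoculum of about 10^4 CFU/ml. Streptomycin and ciprofloxacin were positive controls. After 24 h at 37 °C, 5 µl of broth was subcultured on MHA. MIC was the lowest concentration without visible growth on agar.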

[5] = Antifungal activity against Malassezia pachydermatis at 1000 ug/disc after 48 hrs by disc diffusion assay; format: functional
How it was run: (§5)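 Fungal disc diffusion with inoculum from SDA spores (filamentous) or SDB culture (yeast). Test cultures were swabbed on agar, and discs at 1000 µg/disc were left 30 min at room temperature, with a solvent negative control. Plates were incubated 48 h at 27 °C. Zone of inhibition was measured in mm, and the experiment was repeated twice.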

Klebsiella aerogenes [6] = test: Antibacterial activity against Enterobacter aerogenes MTCC 111 after 24 hrs by twofold serial dilution method; format: functional; conditions: MTCC 111, 24 h
How it was run: (§6)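 Bacteria grown in Mueller Hinton broth for 24 h at 37 °C and diluted to about 10^4 CFU/ml. Compound in 2% DMSO was serially diluted two-fold (1000 to 15.62 µg/ml) in medium in 96-well plates and inoculated. Plates were incubated 24 h at 37 °C. 5 µl of broth was spotted onto MHA, and MIC was taken as the lowest concentration with no visible growth on agar.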

Staphylococcus aureus [7] = test: Ratio of streptomycin MIC to compound MIC for methicillin-resistant Staphylococcus aureus; format: functional
Klebsiella pneumoniae [8] = test: Antibacterial activity against Klebsiella pneumoniae MTCC 109 at 1000 ug/disc after 24 hrs by disc diffusion assay; format: functional; conditions: MTCC 109, 24 h, read-out: IZ; how it was run: as §1
Micrococcus luteus [9] = test: Antibacterial activity against Micrococcus luteus at 1000 ug/disc after 24 hrs by disc diffusion assay; format: functional; conditions: read-out: IZ; how it was run: as §1
Micrococcus luteus [10] = test: Ratio of ciprofloxacin MIC to compound MIC for Micrococcus luteus; format: functional
Staphylococcus aureus [11] = test: Ratio of ciprofloxacin MIC to compound MIC for methicillin-resistant Staphylococcus aureus; format: functional
Proteus vulgaris [12] = test: Antibacterial activity against Proteus vulgaris MTCC 1771 after 24 hrs by twofold serial dilution method; format: functional; conditions: MTCC 1771, 24 h; how it was run: as §6
[13] = system: Salmonella enterica subsp. enterica serovar Paratyphi B; test: Antibacterial activity against Salmonella paratyphi B at 1000 ug/disc after 24 hrs by disc diffusion assay; format: functional; conditions: read-out: IZ; how it was run: as §3
[14] = Antifungal activity against Malassezia pachydermatis after 48 to 72 hrs by twofold serial dilution method; format: functional; how it was run: as §2
Candida albicans [15] = test: Antifungal activity against Candida albicans MTCC 227 after 48 to 72 hrs by twofold serial dilution method; format: functional; how it was run: as §2
Staphylococcus aureus [16] = test: Antibacterial activity against Staphylococcus aureus MTCC 96 at 1000 ug/disc after 24 hrs by disc diffusion assay; format: functional; conditions: MTCC 96, 24 h, read-out: IZ; how it was run: as §1
Klebsiella pneumoniae [17] = test: Antibacterial activity against Klebsiella pneumoniae MTCC 109 after 24 hrs by twofold serial dilution method; format: functional; conditions: MTCC 109, 24 h; how it was run: as §6
Botrytis cinerea [18] = test: Antifungal activity against Botrytis cinerea at 1000 ug/disc after 48 hrs by disc diffusion assay; format: functional; conditions: read-out: IZ; how it was run: as §5
Micrococcus luteus [19] = test: Antibacterial activity against Micrococcus luteus after 24 hrs by twofold serial dilution method; format: functional; how it was run: as §6
[20] = system: Salmonella enterica subsp. enterica serovar Paratyphi B; test: Antibacterial activity against Salmonella paratyphi B after 24 hrs by twofold serial dilution method; format: functional; how it was run: as §4
Staphylococcus aureus [21] = test: Antibacterial activity against Staphylococcus aureus MTCC 96 after 24 hrs by twofold serial dilution method; format: functional; conditions: MTCC 96, 24 h; how it was run: as §6
Salmonella typhimurium [22] = test: Antibacterial activity against Salmonella Typhimurium MTCC 1251 at 1000 ug/disc after 24 hrs by disc diffusion assay; format: functional, Salmonella enterica subsp. enterica serovar Typhimurium; conditions: Salmonella enterica, MTCC 1251, 24 h; read-out: IZ; how it was run: as §1
Candida albicans [23] = test: Ratio of fluconazole MIC to compound MIC for Candida albicans MTCC 227; format: functional
Candida albicans [24] = test: Antifungal activity against Candida albicans MTCC 227 at 1000 ug/disc after 48 hrs by disc diffusion assay; format: functional; conditions: MTCC 227, 48 h, read-out: IZ; how it was run: as §5
Proteus vulgaris [25] = test: Antibacterial activity against Proteus vulgaris MTCC 1771 at 1000 ug/disc after 24 hrs by disc diffusion assay; format: functional; conditions: MTCC 1771, 24 h, read-out: IZ; how it was run: as §1
Salmonella typhimurium [26] = test: Ratio of ciprofloxacin MIC to compound MIC for Salmonella Typhimurium MTCC 1251; format: functional, Salmonella enterica subsp. enterica serovar Typhimurium
Salmonella typhimurium [27] = test: Antibacterial activity against Salmonella Typhimurium MTCC 1251 after 24 hrs by two-fold serial dilution method; format: functional, Salmonella enterica subsp. enterica serovar Typhimurium; conditions: Salmonella enterica, MTCC 1251, 24 h; how it was run: as §6
Salmonella typhimurium [28] = test: Antibacterial activity against Salmonella Typhimurium MTCC 1251 at 10 ug/disc after 24 hrs by disc diffusion assay; format: functional, Salmonella enterica subsp. enterica serovar Typhimurium; conditions: Salmonella enterica, MTCC 1251, 24 h; read-out: IZ
How it was run: (§7)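 Streptomycin positive-control discs (10 µg/disc) on Mueller Hinton agar swabbed with bacterial culture (about 10^4 CFU/ml). Discs stood 30 min at room temperature, then plates were incubated 24 h at 37 °C. Zones of inhibition were recorded in mm, and the experiment was repeated twice.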

Klebsiella aerogenes [29] = test: Antibacterial activity against Enterobacter aerogenes MTCC 111 at 10 ug/disc after 24 hrs by disc diffusion assay; format: functional; conditions: MTCC 111, 24 h, read-out: IZ; how it was run: as §7
Proteus vulgaris [30] = test: Antibacterial activity against Proteus vulgaris MTCC 1771 at 10 ug/disc after 24 hrs by disc diffusion assay; format: functional; conditions: MTCC 1771, 24 h, read-out: IZ; how it was run: as §7
[31] = system: Salmonella enterica subsp. enterica serovar Paratyphi B; test: Antibacterial activity against Salmonella paratyphi B at 10 ug/disc after 24 hrs by disc diffusion assay; format: functional; conditions: read-out: IZ
How it was run: (§8)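 Streptomycin positive-control discs at 10 μg/disc on Mueller Hinton agar, swabbed with bacteria grown 24 h at 37 °C in MHB and diluted to about 10^4 CFU/ml. Discs stood 30 min at room temperature, then plates were incubated 24 h at 37 °C. Inhibition zones were measured in mm; experiment repeated twice.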

Klebsiella pneumoniae [32] = test: Antibacterial activity against Klebsiella pneumoniae MTCC 109 at 10 ug/disc after 24 hrs by disc diffusion assay; format: functional; conditions: MTCC 109, 24 h, read-out: IZ; how it was run: as §7
Staphylococcus aureus [33] = test: Antibacterial activity against Staphylococcus aureus MTCC 96 at 10 ug/disc after 24 hrs by disc diffusion assay; format: functional; conditions: MTCC 96, 24 h, read-out: IZ; how it was run: as §7
Micrococcus luteus [34] = test: Antibacterial activity against Micrococcus luteus at 10 ug/disc after 24 hrs by disc diffusion assay; format: functional; conditions: read-out: IZ; how it was run: as §7
Staphylococcus aureus [35] = test: Antibacterial activity against methicillin-resistant Staphylococcus aureus at 10 ug/disc after 24 hrs by disc diffusion assay; format: functional; conditions: read-out: IZ; how it was run: as §8

| SMILES | zone of inhibition at 1000 µg/disc (Klebsiella aerogenes [1]) [mm] | MIC (Botrytis cinerea [2]) [µg/mL] | zone of inhibition at 1000 µg/disc (Staphylococcus aureus [3]) [mm] | MIC (Staphylococcus aureus [4]) [µg/mL] | inhibition zone (IZ) [5] [mm] | MIC (Klebsiella aerogenes [6]) [µg/mL] | zone of inhibition at 1000 µg/disc (Klebsiella pneumoniae [8]) [mm] | zone of inhibition at 1000 µg/disc (Micrococcus luteus [9]) [mm] | MIC (Proteus vulgaris [12]) [µg/mL] | zone of inhibition at 1000 µg/disc [13] [mm] | MIC [14] [µg/mL] | MIC (Candida albicans [15]) [µg/mL] | zone of inhibition at 1000 µg/disc (Staphylococcus aureus [16]) [mm] | MIC (Klebsiella pneumoniae [17]) [µg/mL] | zone of inhibition at 1000 µg/disc (Botrytis cinerea [18]) [mm] | MIC (Micrococcus luteus [19]) [µg/mL] | MIC [20] | MIC (Staphylococcus aureus [21]) [µg/mL] | zone of inhibition at 1000 µg/disc (Salmonella typhimurium [22]) [mm] | MIC (Salmonella typhimurium [27]) [µg/mL] | other results |
| --- | --- | --- | --- | --- | --- | --- | --- | --- | --- | --- | --- | --- | --- | --- | --- | --- | --- | --- | --- | --- | --- |
| CC(=O)N1C(=O)C2(C3=C(CN2C)C(=O)c2ccccc2C3=O)c2ccccc21 (configuration not stated) | 21 | 125 (≈ 336 µM) | 16 | 62.5 (≈ 168 µM) | 19 | 15.6 (≈ 41.9 µM) | 24 | 22 | < 15.6 | 28 | 15.6 (≈ 41.9 µM) | 31.2 (≈ 83.9 µM) | 18 | 15.6 (≈ 41.9 µM) | 15 | 15.6 (≈ 41.9 µM) | < 15.6 µg/mL | 31.2 (≈ 83.9 µM) | 24 | 15.6 (≈ 41.9 µM) | Ratio (Staphylococcus aureus [7]): >1.6; Ratio (Micrococcus luteus [10]): >6.4; Ratio (Staphylococcus aureus [11]): >1.6; Ratio (Candida albicans [23]): >3.2; zone of inhibition at 1000 µg/disc (Candida albicans [24]): 18 mm; zone of inhibition at 1000 µg/disc (Proteus vulgaris [25]): 26 mm; Ratio (Salmonella typhimurium [26]): >6.4 |
| Cc1ccc2c(c1)C1(C(=O)N2)C2=C(CN1C)C(=O)c1ccccc1C2=O (configuration not stated) | 13 | 250 (≈ 726 µM) | 12 | 125 (≈ 363 µM) | 12 | 125 (≈ 363 µM) | 13 | 13 | 250 (≈ 726 µM) | 11 | 125 (≈ 363 µM) | 250 (≈ 726 µM) | 15 | 62.5 (≈ 181 µM) | 9 | 62.5 (≈ 181 µM) | 125 µg/mL (≈ 363 µM) | 31.2 (≈ 90.7 µM) | 12 | 250 (≈ 726 µM) | zone of inhibition at 1000 µg/disc (Candida albicans [24]): 8 mm; zone of inhibition at 1000 µg/disc (Proteus vulgaris [25]): 9 mm |
| CN[C@@H]1[C@H](O[C@H]2[C@H](O[C@H]3[C@H](O)[C@@H](O)[C@H](N=C(N)N)[C@@H](O)[C@@H]3N=C(N)N)O[C@@H](C)[C@]2(O)C=O)O[C@@H](CO)[C@H](O)[C@H]1O [STREPTOMYCIN] |  |  |  | > 100 |  | 25 (≈ 43 µM) |  |  | 6.25 (≈ 10.7 µM) |  |  |  |  | 6.25 (≈ 10.7 µM) |  | 6.25 (≈ 10.7 µM) | inactive | 6.25 (≈ 10.7 µM) |  | 30 (≈ 51.6 µM) | zone of inhibition at 10 µg/disc (Salmonella typhimurium [28]): 23 mm; zone of inhibition at 10 µg/disc (Klebsiella aerogenes [29]): 22 mm; zone of inhibition at 10 µg/disc (Proteus vulgaris [30]): 22 mm; zone of inhibition at 10 µg/disc [31]: 17 mm; zone of inhibition at 10 µg/disc (Klebsiella pneumoniae [32]): 20 mm; zone of inhibition at 10 µg/disc (Staphylococcus aureus [33]): 16 mm; zone of inhibition at 10 µg/disc (Micrococcus luteus [34]): 23 mm; zone of inhibition at 10 µg/disc (Staphylococcus aureus [35]): 20 mm |
| CCCCCCN1C(=O)C2(C3=C(CN2C)C(=O)c2ccccc2C3=O)c2ccccc21 (configuration not stated) | 13 | 500 (≈ 1210 µM) | 10 | 500 (≈ 1210 µM) | 12 | 250 (≈ 603 µM) | 10 | 10 | 500 (≈ 1210 µM) | 8 | 250 (≈ 603 µM) | 125 (≈ 302 µM) | 12 | 500 (≈ 1210 µM) | 10 | 250 (≈ 603 µM) | 500 µg/mL (≈ 1210 µM) | 250 (≈ 603 µM) | 16 | 62.5 (≈ 151 µM) | zone of inhibition at 1000 µg/disc (Candida albicans [24]): 14 mm; zone of inhibition at 1000 µg/disc (Proteus vulgaris [25]): 10 mm |
